Active and inactive are the calls of the source. The rule behind the calls is not given here.
How the values were obtained:
A549 [1] = experiment: Cytotoxicity against TrxR overexpressing human A549 cells after 48 hrs by MTT assay; assay type: functional
In short: (§1)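 Cells grown in RPMI 1640 with 10% fetal calf serum, penicillin/streptomycin and 2 mM L-glutamine at 37 °C under 5% CO2. Seeded 1×10⁴/well and left overnight, then exposed 48 h to 0–100 µM. MTT was added for 4 h at 37 °C and formazan dissolved in DMSO, read at 570 nm. Run in quadruplicate; GC50 is the concentration giving 50% of control viability.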

[2] = Inhibition of TrxR preincuabatd for 4 mins
HepG2 = experiment: Cytotoxicity against TrxR overexpressing human HepG2 cells after 48 hrs by MTT assay; assay type: functional; in short: as §1
MCF7 = experiment: Cytotoxicity against TrxR overexpressing human doxorubicin-resistant MCF7 cells after 48 hrs by MTT assay; assay type: functional; in short: as §1
A549 [3] = experiment: Cytotoxicity against TrxR overexpressing human cis-diammine-dichloroplatinum (II)-resistant A549 cells after 48 hrs by MTT assay; assay type: functional; in short: as §1
[4] = biological target: T1, Thioredoxin reductase (Homo sapiens) (UniProt Q16881+Q9NNW7+Q86VQ6); experiment: Inhibition of TrxR in human HeLa cells at 50 uM after 12 hrs by insulin reduction assay; assay type: cell-based
In short: (§2)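 Cells (1.5×10⁶) in RPMI 1640 were exposed 12 h; controls got <1% DMSO. Cells were trypsinized and lysed in Tris pH 7.4/Triton/deoxycholate/SDS buffer with protease inhibitors, then spun at 16,000g. Lysate was incubated 30 min at 37 °C with 2.5 mg/ml bovine insulin, NADPH and Trx in HEPES/EDTA pH 7.4. The reaction was stopped with guanidine-HCl/DTNB and read at A412. A no-Trx mixture served as background; activity is % of control, n≥3.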

[5] = biological target: T1, Thioredoxin reductase (Homo sapiens); experiment: Inhibition of TrxR in human MCF7 cells at 50 uM after 12 hrs by insulin reduction assay; assay type: cell-based; in short: as §2
[6] = Inhibition of TrxR preincuabatd for 2 hrs followed by ultrafiltration
[7] = Inhibition of TrxR preincuabatd for 2 hrs

Compound | GC50 (A549 [1]) | IC50 [2] | other results
O=C(/C=C(O)/C=C/c1ccc(O)cc1)/C=C/c1ccccc1 | 41.3 µM | 23.3 µM | 
COc1cc(/C=C/C(=O)/C=C(O)/C=C/c2ccc(O)cc2)cc(OC)c1OC | 60.1 µM | 13.8 µM | 
COc1ccc(/C=C/C(=O)/C=C(O)/C=C/c2ccc(CO)o2)cc1 |  | 0.8 µM | GC50 (HepG2): >100 µM; GC50 (MCF7): 10 µM; GC50 (A549 [3]): 12.1 µM
O=C(/C=C/c1ccc(O)cc1)CC(=O)/C=C/c1ccc(O)cc1 [BISDEMETHOXYCURCUMIN] |  | > 100 µM | 
O=C(/C=C(O)/C=C/c1ccccc1)/C=C/c1ccccc1 |  | > 100 µM | 
O=C(/C=C(O)/C=C/c1ccc(CO)o1)/C=C/c1ccccc1 |  | 1.3 µM | GC50 (HepG2): >100 µM
COc1cc(/C=C/C(=O)/C=C(O)/C=C/c2ccc(CO)o2)cc(OC)c1OC | >100 µM | 2 µM | GC50 (HepG2): >100 µM
COc1cc(/C=C/C(=O)/C=C(O)/C=C/c2ccc(C)o2)ccc1O | >100 µM | 0.5 µM | GC50 (A549 [3]): 39.4 µM
O=C(/C=C(O)/C=C/c1cccs1)/C=C/c1ccc(O)cc1 |  | 20 µM | 
Cc1ccc(/C=C/C(=O)/C=C(O)/C=C/c2ccc(C)o2)o1 | 52.9 µM | 0.3 µM | Activity [4]: Active; GC50 (HepG2): >100 µM; Activity [5]: Active; Activity [6]: Active; GC50 (MCF7): 48.5 µM; GC50 (A549 [3]): 59.6 µM
O=C(/C=C(O)/C=C/c1ccc(O)cc1)/C=C/c1ccccc1Br |  | 50 µM | 
CN(C)c1ccc(/C=C/C(=O)/C=C(O)/C=C/c2ccc(CO)o2)cc1 |  | 62.2 µM | GC50 (HepG2): >100 µM
COc1cc(/C=C/C(O)=C/C(=O)/C=C/c2ccc(O)cc2)ccc1O [DEMETHOXYCURCUMIN] |  | 20 µM | 
COc1cc(/C=C2\CCC/C(=C\c3ccc(O)cc3)C2=O)cc(OC)c1OC |  | 24.9 µM | 
COc1cc(/C=C/C(O)=C/C(=O)/C=C/c2ccc(CO)o2)ccc1O | >100 µM | 1 µM | GC50 (HepG2): >100 µM; GC50 (MCF7): 10.6 µM; GC50 (A549 [3]): 35.8 µM
COc1cc(/C=C/C(=O)CC(=O)/C=C/c2ccc(O)c(OC)c2)ccc1O [CURCUMIN] | 18.2 µM | 38.3 µM | IC50 [7]: 4.2 µM; GC50 (A549 [3]): 73 µM
O=C(/C=C(O)/C=C/c1ccco1)/C=C/c1ccco1 | 66.4 µM | 1.6 µM | GC50 (MCF7): 33.6 µM
COc1ccc(/C=C/C(=O)/C=C(O)/C=C/c2ccc(OC)c(OC)c2)cc1OC [DIMETHYLCURCUMIN] |  | > 100 µM | 
COc1cc(/C=C/C(O)=C/C(=O)/C=C/c2ccccc2)ccc1O |  | 57 µM | 
COc1cc(/C=C2\CCC/C(=C\c3ccc(O)cc3)C2=O)ccc1O | >100 µM | 5.1 µM | 
COc1ccc(/C=C/C(=O)/C=C(O)/C=C/c2ccc(OC)cc2)cc1 |  | > 100 µM | GC50 (MCF7): >100 µM; GC50 (A549 [3]): >100 µM
